# IMP-1 inh – blocks Pseudomonas aeruginosa IMP-1 metallo-beta-lactamase | purified IMP-1, nitrocefin hydrolysis, epi-absorbance fluorescence | inhibition, % at 5.6 µM | actives 0.45% (n = 290,000);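 active means inhibition above the mean plus 3 SD of all compounds in the same screening run, cut at about 4.5% in these data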;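 further: 0% = IMP-1 with DMSO and 100% = DMSO wells lacking enzyme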
#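 assay system = purified recombinant IMP-1 metallo-beta-lactamase enzyme | schedule = 15 min preincubation plus 25 min reaction at 25 °C | signal = Epi-absorbance fluorescence, 480 nm excitation, 530 nm emission | read-out basis = percent inhibition from optical density relative to buffer-blank wells | controls = IMP-1 with DMSO as 0%, enzyme-free DMSO as 100%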
# VIM-2 inhibitor – inhibitors of Pseudomonas aeruginosa VIM-2 metallo-beta-lactamase. purified VIM-2, nitrocefin hydrolysis, epi-absorbance fluorescence. inhibition, % at 5.6 µM. actives 0.89% (n = 290,000). AID 1527;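 active means inhibition above the mean of all tested compounds plus 3 SD, cutoff set per screening run, cut at about 7.5% in these data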;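 further: red hydrolysis product quenches plate fluorescence so inhibitors raise well fluorescence; 0% = enzyme with DMSO and 100% = DMSO without enzyme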
# PAFAH1B3 FP inh – blocks human PAF acetylhydrolase 1B catalytic subunit 3; Q15102; actives 0.28% (n = 340,000); inhibition, % at 3.39 µM; recombinant PAFAH1B3, FP-rhodamine probe, fluorescence polarization;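 active means inhibition above the screen-wide average of all tested compounds plus 3 SD, cut at about 25% in these data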;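 further: 0% = enzyme with DMSO only and 100% = wells lacking PAFAH1B3 protein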
# pPAFAH FP inh – pPAFAH (human) enzyme inhibition; Q13093; recombinant pPAFAH, FP-rhodamine probe fluorescence polarization; inhibition, % at 3.39 µM; actives 1.5% (n = 330,000); AID 463082;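 active means inhibition above the mean inhibition across the screen plus 3 SD, cut at about 25% in these data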;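 further: inhibitors block binding of the rhodamine activity-based probe so polarization drops; 0% = enzyme with DMSO and 100% = wells lacking pPAFAH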
# Target sequence (Q13093 whole entry, looked up): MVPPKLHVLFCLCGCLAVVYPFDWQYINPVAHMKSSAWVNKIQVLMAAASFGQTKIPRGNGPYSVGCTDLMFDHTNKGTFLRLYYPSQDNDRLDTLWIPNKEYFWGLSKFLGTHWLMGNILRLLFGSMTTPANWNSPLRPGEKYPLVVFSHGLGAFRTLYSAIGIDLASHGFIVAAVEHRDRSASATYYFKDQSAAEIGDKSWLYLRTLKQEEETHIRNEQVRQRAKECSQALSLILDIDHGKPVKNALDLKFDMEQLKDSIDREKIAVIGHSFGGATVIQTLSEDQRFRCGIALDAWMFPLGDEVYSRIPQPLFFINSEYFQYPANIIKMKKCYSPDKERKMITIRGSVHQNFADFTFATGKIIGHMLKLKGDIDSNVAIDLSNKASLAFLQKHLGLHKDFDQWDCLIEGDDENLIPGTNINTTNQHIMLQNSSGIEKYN
# PAFAH1B2 FP inh – inhibitors of human PAFAH1B2. P68402. recombinant PAFAH1B2, FP-rhodamine activity probe, fluorescence polarization. inhibition, % at 3.39 µM. actives 1.2% (n = 340,000). AID 492953;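 active means inhibition above the mean of all tested compounds plus 3 SD, cut at about 24% in these data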;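 further: 0% = enzyme with DMSO and 100% = wells lacking PAFAH1B2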
# PAFAH2 inh – inhibitors of human PAFAH2. Q99487. recombinant PAFAH2, FP-rhodamine activity probe, fluorescence polarization. inhibition, % at 3.39 µM. actives 0.99% (n = 340,000);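 active means inhibition above the mean over all tested compounds plus 3 SD, cut at about 30% in these data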;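 further: inhibitors block probe labeling of enzyme so polarization drops; 0% = enzyme with DMSO and 100% = wells lacking PAFAH2 protein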
# * marks the source's active call; other numbers are inactive results; . = no result shown. Only some compounds are listed: those with a hit (about 3.6% of all), similar ones and a draw of the others.
SMILES,IMP-1 inh,VIM-2 inhibitor,PAFAH1B3 FP inh,pPAFAH FP inh,PAFAH1B2 FP inh,PAFAH2 inh
CC[n+]1c(-c2ccccc2)c2cc(N)ccc2c2ccc(N)cc21,.,.,90*,.,65*,82*
COCCCN1CCN(c2nnc3n2-c2sc(Br)cc2C(c2ccccc2Cl)=NC3)CC1,8.3*,-4,1,6,1,2
Nc1ccc(Br)cc1,.,.,5,.,6,1
FC(F)(F)c1cccc(-n2nnnc2C2(N3CCOCC3)CCCCC2)c1,-3,-4,7,-1,31*,-4
CCn1c(O)c(C(=O)CC2NCCc3ccccc32)c(=O)n(CC)c1=S (configuration not stated),9.6*,0,0,5,4,-2
COc1ccccc1CC(=O)N1CCN(CCc2ccccc2)CC1,-4,-2,2,6,-2,4
Cc1cc(C)n(-c2ccc(NN=C(C#N)C#N)cc2)n1,0,-2,4,28*,1,7
Cc1ccc(S(=O)(=O)NP(=O)(Oc2ccccc2)Oc2ccccc2)cc1,-2,-3,24,-2,46*,2
Cc1ccc(C)c(NP(=O)(Oc2ccccc2)Oc2ccccc2)c1,1,-2,6,-5,-5,0
Cc1ccc(N2C(=O)/C(=C/c3ccc(CN(CCC#N)S(C)(=O)=O)o3)C(=O)NC2=S)cc1,-2,-3,2,28*,-5,33*
COc1cc(C=C2C(=O)NC(=O)NC2=O)ccc1OCc1ccc([N+](=O)[O-])cc1,-2,-1,2,.,26*,7
CN(C)C(=O)Oc1ccc(Br)c2ccccc12,-1,-1,-2,9,5,1
NCCc1cc(O)c(O)cc1O,.,.,88*,.,55*,72*
O=[N+]([O-])c1cc(S(=O)(=O)c2ccc(O)c([N+](=O)[O-])c2)ccc1O,-2,-3,29*,28*,14,39*
COc1ccc(-n2c(O)c(/C=C/C=Nc3ccccc3)c(=O)[nH]c2=O)cc1,9.4*,5,-19,0,-11,-15
Cc1ccc(C(=O)COC(=O)Cc2ccccc2)cc1,0,1,1,8,9,-1
CCCCn1c(NC(=O)c2ccco2)c(C(=O)OCC)c2nc3ccccc3nc21,-1,0,54*,2,25*,17
Cc1ccccc1-c1ccc2n1Cc1cnnn1-c1ccccc1-2,.,.,6,.,4,4
COC(=O)C(C)Oc1cc(C)cc2oc(=O)c3c(c12)CCCC3 (configuration not stated),-2,9.9*,3,1,4,-8
O=P(NCc1ccccc1)(Oc1ccccc1)Oc1ccccc1,0,-1,1,1,8,-4
COc1cc2c(c(OC)c1OC)-c1ccc(SC)c(=O)cc1C(NC(C)=O)CC2 (configuration not stated),.,.,9,.,6,8
O=C(N/N=C/c1c(O)n(CCc2ccccc2)c(=O)[nH]c1=O)c1ccccc1O,-5,-4,13,22,9,4
CCn1c(O)c(C=Nc2ccc(N3CCOCC3)cc2)c(=O)n(CC)c1=S,-1,-1,-9,5,-3,-19
CCOc1cccc(OCC)c2c(C)[n+](CC3CCCO3)c(C)c1-2 (configuration not stated),-4,-2,6,19,15,32*
O=C1NC(=O)N(Cc2ccc(F)cc2)C(=O)/C1=C\c1ccc([N+](=O)[O-])s1,-2,0,22,26*,34*,56*
SMILES,IMP-1 inh,VIM-2 inhibitor,PAFAH1B3 FP inh,pPAFAH FP inh,PAFAH1B2 FP inh,PAFAH2 inh
O=C1NC(=S)NC(=O)C1=Cc1ccc2c(c1)CCN2CCCCl,-2,-1,.,29*,.,.
Nc1nc(N)c2cnnn2n1,.,.,-1,.,1,-7
O=c1[nH]c(=S)n(Cc2ccc(F)cc2)c(O)c1/C=N/N1CCCCC1,-4,-4,-7,0,32*,2
Cc1cc(=O)oc2cc3c(cc12)CCCN3,-4,0,17,10,12,4
O=C1NC(=O)N(c2cccc(Cl)c2)C(=O)/C1=C\c1ccc(Sc2nc3ccccc3[nH]2)o1,-3,0,-48,15,-37,-27
COC(=O)C1=C(c2ccc(OC(F)(F)F)cc2)C[C@@H]2CC[C@H]1N2C(=O)NC1CCCCC1,.,.,17,1,10,-1
O=c1[nH]c(=S)n(Cc2ccc(F)cc2)c(O)c1C=NCc1cccnc1,-2,-4,-5,6,28*,0
O=[As](O)(O)c1ccc(N=Nc2ccc(O)cc2)cc1,5.1*,-5,8,.,5,9
O=C(O)c1ccc(-n2c(O)c(/C=C3\C=Nc4ccccc43)c(=O)[nH]c2=O)cc1,-1,-2,-2,-1,4,5
CCOC(=O)c1ccc2[nH]c(-c3ccc(S(=O)(=O)F)cc3)cc(=O)c2c1,-2,-3,8,28*,8,8
COC(=O)C1=C(c2cccc(Cl)c2)C[C@@H]2CC[C@H]1N2C(=O)N1CCCC1,.,.,5,0,-3,4
CC(C)(C#CC(=O)O)OOC(c1ccccc1)(c1ccccc1)c1ccccc1,-3,-2,14,31*,9,5
O=C1NC(=O)N(Cc2ccccc2)C(=O)/C1=C/C=C/c1ccco1,0,0,4,19,0,20
N[C@@H](CCl)C(=O)O,.,.,4,-2,1,0
CN1[C@H]2CC[C@@H]1C(C(=O)N1CCOCC1)=C(O)C2,.,.,2,-4,-1,-9
CC(C)C[C@H]1C(=O)N2CCCC2[C@]2(O)O[C@](NC(=O)[C@@H]3C=C4c5cccc6[nH]cc(c56)CC4N(C)C3)(C(C)C)C(=O)N12 (some centres not stated),0,1,39*,17,15,-8
CCC(C)C1NC(=O)C(NC(=O)C(CC(C)C)N(C)C(=O)C2CCCN2C(=O)C(C)O)C(C)OC(=O)C(Cc2ccc(OC)cc2)N(C)C(=O)C2CCCN2C(=O)C(CC(C)C)NC(=O)[C@H](C)C(=O)[C@H](C(C)C)OC(=O)CC1O (some centres not stated),.,.,15,.,0,6
CCN(CC)CCNC(=O)c1c(O)c2ccccc2n(Cc2ccccc2)c1=O,-1,4,4,-4,-1,9
CCOP(=O)(C#CC(C)(C)C)C(C)(O)c1ccccc1 (configuration not stated),-4,-1,3,2,5,1
